Key:
Salmonella typhimurium [1] = experiment: Mutagenic activity in Salmonella typhimurium TA 100 at 5 to 100 ug by Ames test in presence of Fischer-344 rat liver S9 fraction relative to 5-methylchrysene
Salmonella typhimurium [2] = experiment: Toxicity in Salmonella typhimurium TA 100 at 5 to 100 ug in presence of Fischer-344 rat liver S9 fraction; assay type: organism-based, Salmonella enterica subsp. enterica serovar Typhimurium
Procedure, shortened: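 Percent survivors were measured with diluted TA100 broth culture under the same S-9 plating conditions as the mutagenicity assay, except that excess histidine was added to the top agar.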

Salmonella typhimurium [3] = experiment: Mutagenic activity in Salmonella typhimurium TA 100 at 5 to 100 ug by Ames test in presence of Fischer-344 rat liver S9 fraction; assay type: toxicity, organism-based, Salmonella enterica subsp. enterica serovar Typhimurium
Procedure, shortened: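 TA100 plate-incorporation assay: compound in 50 µL Me₂SO, 0.1 mL overnight broth culture, 200 µL S-9 mix and 2 mL top agar (45 °C), poured on minimal glucose agar. S-9 from Aroclor 1254-induced rats (500 mg/kg, 5 days earlier); mix per mL: 100 µmol K phosphate pH 7.4, 8 µmol MgCl₂, 5 µmol G6P, 4 µmol NADP⁺. His⁺ revertants/plate, mean of four trials.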

Salmonella typhimurium [4] = experiment: Mutagenic activity in Salmonella typhimurium TA 100 at 50 ug by Ames test in absence of Fischer-344 rat liver S9 fraction; assay type: toxicity, organism-based, Salmonella enterica subsp. enterica serovar Typhimurium; settings: in vivo
Salmonella typhimurium [5] = experiment: Mutagenic activity in Salmonella typhimurium TA 100 at 5 to 100 ug by Ames test in absence of Fischer-344 rat liver S9 fraction; assay type: toxicity, organism-based, Salmonella enterica subsp. enterica serovar Typhimurium; settings: in vivo

Row | Compound | Activity (Salmonella typhimurium [1]) | Activity (Salmonella typhimurium [2]) | Activity (Salmonella typhimurium [3]) | Activity (Salmonella typhimurium [4]) | Activity (Salmonella typhimurium [5])
1 | COC(=O)c1cc2ccccc2c2ccc3c(c12)CCCC3 | Non-toxic | Non-toxic |  |  | 
2 | Cc1cc2ccccc2c2ccc3ccccc3c12 |  | Non-toxic | Toxic |  | 
3 | Cc1cc2ccccc2c2ccc3c(c12)C=CC(O)C3O (stereo not drawn) |  |  |  | Toxic | 
4 | O=c1oc2cccc3ccc4c5ccccc5cc1c4c32 |  | Non-toxic | Toxic |  | Non-toxic
5 | OCc1cc2ccccc2c2ccc3ccccc3c12 | Non-toxic | Non-toxic |  |  | 
6 | OCc1cc2ccccc2c2ccc3c(c12)CCCC3 | Non-toxic | Non-toxic |  |  | 
7 | Cc1cc2ccccc2c2c(C)cc3ccccc3c12 |  | Non-toxic | Toxic |  | 
8 | COC(=O)c1cc2ccccc2c2ccc3ccccc3c12 | Non-toxic | Non-toxic |  |  | 
9 | CC(=O)OCc1cc2ccccc2c2ccc3ccccc3c12 | Non-toxic | Non-toxic |  |  | 

— ChEMBL document CHEMBL3227943, “Synthesis and mutagenicity of 5,11-dimethylchrysene and some methyl-oxidized derivatives of 5-methylchrysene” (J Med Chem, 1979)
